Measurements collected from several papers.
Compare with care: the assays were run in different laboratories.
Target: Tyrosine-protein kinase Blk (BLK, Homo sapiens, UniProt P51451)

Structure (SMILES) | test | conditions | endpoint | result
N#CCCc1ccc2c(c1)-c1[nH]c3ccc([N+](=O)[O-])cc3c1CC(=O)N2 | cell-free assay | 0.5 µM | remaining signal | 78.8%
Cc1ccc(NC(=O)c2ccc(C)c(C(F)(F)F)c2)cc1C#Cc1nn(C2CCC(O)CC2)c2ncnc(N)c12 (centres unmarked) | cell-free assay | 10 µM | remaining signal | 0%
COc1cc2ncnc(Nc3ccc(Oc4ccccc4)c(C)c3C)c2cc1OC | enzyme activity, inhibitor | 1 µM | inhibition | 71%
COc1ccc2cc(OCC3(C(=O)O)CN(C(=O)c4ccc(F)cc4)C3)ccc2c1 | cell-free assay, competition with immobilised ligand | 1 µM | remaining binding | 93%
COc1cc2ncnc(Nc3ccc(F)c(Cl)c3)c2cc1OCCCN1CCOCC1 | cell-free assay | 0.5 µM | remaining signal | 87.7%
CN1CC(Oc2cnc(C#N)cc2-c2ccn3nc(NC(=O)C4CC4)cc3c2)C1 | enzyme activity, inhibitor | 1 µM | inhibition | 28%
CCOCCn1cc(C(=O)Nc2ccc(-n3nc(-c4cccnc4)cc3C(F)(F)F)cn2)ccc1=O | cell-free assay, competition with immobilised ligand | 1 µM | remaining binding | 89%
CCN(CC)c1ccc(C2=NNC(=O)CC2C)cc1[N+](=O)[O-] (centres unmarked) | enzyme activity, inhibitor | 10 µM | remaining activity | 110%
O=C(O)[C@H]1[C@H](Cn2nnc3ccccc3c2=O)CC[C@@H]1C(=O)c1ccc(OCCC2CCOCC2)cc1 | cell-free assay, competition with immobilised ligand | 1 µM | remaining binding | 100%
O=C(Nc1cnn(-c2csc(C(=O)NC3COC3)c2)c1)Nc1ccccc1Cl | enzyme activity, inhibitor | 5 µM | remaining activity | 79.2%
CC(C)(C)c1nc2c(s1)c1nc(N)ncc1c1ccc(NS(=O)(=O)c3c(F)cccc3F)c(F)c12 | enzyme activity, inhibitor, radiometric | 1 µM | remaining activity | 52%
Cc1cc(NC(=O)c2cccc3cc(-c4cccc5[nH]nc(N)c45)ccc23)ccc1F | enzyme activity, inhibitor | 0.1 µM | activity vs control | 114%
O=C1Nc2ccc(Cl)cc2C1=Cc1cc(Cl)c(O)c(Cl)c1 | cell-free assay | 0.5 µM | remaining signal | 102%
Cc1nccc(COC(=O)N2C[C@@H]3[C@@H](CNC(=O)c4ccc5[nH]nnc5c4)[C@@H]3C2)n1 | cell-free assay, competition with immobilised ligand | 1 µM | remaining binding | 93%
COc1cc(Cl)c(C(=O)N[C@@H](CN[C@H]2CC[C@@H](N)CC2)Cc2ccc(C#N)cc2)cc1-c1ccc(CN[C@H](C)c2ccc(C)cc2)o1 | enzyme activity, inhibitor | 1 µM | remaining activity | 80%
Nc1c(C(=O)NCc2ccc(C(=O)NCCCC3CCCCC3)cc2)cnn1-c1ccccc1 | cell-free assay, competition with immobilised ligand | 0.1 µM | remaining binding | 81%
CNC(=O)c1cc2c(Oc3ccc(NC(=O)C4(C(=O)Nc5ccc(F)cc5)CC4)cc3)ccnc2cc1OC | enzyme activity, inhibitor, radiometric | 1 µM | inhibition | 94%
